≈ marks a conversion by molar mass, not a printed value.
Assays:
Haemophilus influenzae [1] = assay: In vitro antimicrobial activity against aerobic bacteria Haemophilus influenzae MX366,; assay type: functional
Staphylococcus aureus [2] = assay: In vitro antimicrobial activity against aerobic bacteria Staphylococcus aureus 513E; assay type: functional
Collinsella aerofaciens = assay: In vitro antimicrobial activity against anaerobic bacteria eubacterium aerofaciens 1235; assay type: functional
Bacteroides fragilis [3] = assay: In vitro antimicrobial activity against anaerobic bacteria bacteroides fragilis 1936B,; assay type: functional
[4] = system: Prevotella melaninogenica; assay: In vitro antimicrobial activity against anaerobic bacteria bacteroides melaninogenicus 2736; assay type: functional
Streptococcus [5] = assay: In vitro antimicrobial activity against aerobic bacteria Streptococcus B 5; assay type: functional
Eikenella corrodens = assay: In vitro antimicrobial activity against anaerobic bacteria bacteroides corrodens 1874; assay type: functional
[6] = system: Haemophilus parainfluenzae; assay: In vitro antimicrobial activity against aerobic bacteria Haemophilus parainfluenzae 9796; assay type: functional
Phocaeicola vulgatus = assay: In vitro antimicrobial activity against anaerobic bacteria bacteroides vulgatus 1211; assay type: functional
Haemophilus influenzae [7] = assay: In vitro antimicrobial activity against aerobic bacteria Haemophilus influenzae 465; assay type: functional
[8] = system: Staphylococcus epidermidis; assay: In vitro antimicrobial activity against aerobic bacteria Streptococcus epi 222; assay type: functional
[9] = system: Bacteroides thetaiotaomicron; assay: In vitro antimicrobial activity against anaerobic bacteria bacteroides thetaiotaomicron 1438; assay type: functional
Streptococcus sanguinis = assay: In vitro antimicrobial activity against aerobic bacteria Streptococcus sanguis MX132; assay type: functional
[10] = system: Peptoniphilus asaccharolyticus; assay: In vitro antimicrobial activity against anaerobic bacteria peptococcus asaccharolyticus 1302; assay type: functional
[11] = system: Peptostreptococcus anaerobius; assay: In vitro antimicrobial activity against anaerobic bacteria eubacterium peptostreptococcus anaerobius 1428,; assay type: functional
Fusobacterium = assay: In vitro antimicrobial activity against anaerobic bacteria fusobacterium symbiosum 1470; assay type: functional
Streptococcus [12] = assay: In vitro antimicrobial activity against aerobic bacteria Streptococcus D 9960; assay type: functional
[13] = system: Fusobacterium necrophorum; assay: In vitro antimicrobial activity against anaerobic bacteria usobacterium necrophorum 6054A; assay type: functional
Bacteroides fragilis [14] = assay: In vitro antimicrobial activity against anaerobic bacteria bacteroides fragilis 1877; assay type: functional
Rattus norvegicus [15] = assay: Peripheral plasma levels in rats after oral administration of 100 mg/kg dose for 1 hr; assay type: functional, organism-based; design: dose 100 mg/kg
Procedure, shortened: (§1)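 Rats received 100 mg/kg orally and were sampled for peripheral plasma. Concentrations were measured by Micrococcus luteus agar-diffusion microbiological assay in Antibiotic Medium 1, with zone sizes converted using the standard curve for the appropriate compound. Each value is the average of three rats per time point.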

[16] = In vitro antimicrobial activity against anaerobic bacteria peptostreptococcus intermedius 1264; assay type: functional
Streptococcus [17] = assay: In vitro antimicrobial activity against aerobic bacteria Streptococcus B 14; assay type: functional
Staphylococcus aureus [18] = assay: In vitro antimicrobial activity against aerobic bacteria Staphylococcus aureus V140,; assay type: functional
Rattus norvegicus [19] = assay: Peripheral plasma levels in rats after oral administration of 100 mg/kg dose for 0.5 hr; assay type: functional, organism-based; design: dose 100 mg/kg; procedure, shortened: as §1
Mus musculus [20] = assay: Peripheral plasma levels in mice after oral administration of 100 mg/kg dose for 1 hr; assay type: functional, organism-based; design: dose 100 mg/kg
Procedure, shortened: (§2)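 Mice were given the compound orally and sampled for peripheral plasma at each time point. Plasma was assayed microbiologically against Micrococcus luteus seeded in Antibiotic Medium 1. Inhibition zone sizes were read, and concentrations were calculated from each compound's own standard curve. Each value is the mean of five mice per time point.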

Bacteroides fragilis [21] = assay: In vitro antimicrobial activity against anaerobic bacteria bacteroides fragilis 111; assay type: functional
Clostridioides difficile = assay: In vitro antimicrobial activity against anaerobic bacteria Clostridium difficile 2994; assay type: functional
Staphylococcus aureus [22] = assay: In vitro antimicrobial activity against aerobic bacteria Staphylococcus aureus V135; assay type: functional
Cutibacterium acnes = assay: In vitro antimicrobial activity against anaerobic bacteria propionibacterium acnes 79; assay type: functional
Streptococcus [23] = assay: In vitro antimicrobial activity against aerobic bacteria Streptococcus D 8043; assay type: functional
Clostridium septicum = assay: In vitro antimicrobial activity against anaerobic bacteria clostridium septicum 1128; assay type: functional
Clostridium perfringens = assay: In vitro antimicrobial activity against anaerobic bacteria clostridium perfringens 81,; assay type: functional
Rattus norvegicus [24] = assay: Peripheral plasma levels in rats after oral administration of 100 mg/kg dose for 0.25 hr; assay type: functional, organism-based; design: dose 100 mg/kg; procedure, shortened: as §1
Streptococcus [25] = assay: In vitro antimicrobial activity against aerobic bacteria Streptococcus C 24; assay type: functional
Rattus norvegicus [26] = assay: Peripheral plasma levels in rats after oral administration of 100 mg/kg dose for 4 hr; assay type: functional, organism-based; design: dose 100 mg/kg; procedure, shortened: as §1
Streptococcus [27] = assay: In vitro antimicrobial activity against aerobic bacteria Streptococcus B 8; assay type: functional
Streptococcus pneumoniae [28] = assay: In vitro antimicrobial activity against aerobic bacteria Streptococcus pneumoniae B1-438; assay type: functional, streptococcus pneum
Mus musculus [29] = assay: Peripheral plasma levels in mice after oral administration of 100 mg/kg dose for 2 hr; assay type: functional, organism-based; design: dose 100 mg/kg; procedure, shortened: as §2
Rattus norvegicus [30] = assay: Peripheral plasma levels in rats after oral administration of 100 mg/kg dose for 2 hr; assay type: functional, organism-based; design: dose 100 mg/kg; procedure, shortened: as §1
Streptococcus [31] = assay: In vitro antimicrobial activity against aerobic bacteria Streptococcus D 2041; assay type: functional
[32] = system: Prevotella melaninogenica; assay: In vitro antimicrobial activity against anaerobic bacteria bacteroides melaninogenicus 1856,; assay type: functional
Mus musculus [33] = assay: Peripheral plasma levels in mice after oral administration of 100 mg/kg dose for 0.25 hr; assay type: functional, organism-based; design: dose 100 mg/kg; procedure, shortened: as §2
Mus musculus [34] = assay: Peripheral plasma levels in mice after oral administration of 100 mg/kg dose for 0.5 hr; assay type: functional, organism-based; design: dose 100 mg/kg; procedure, shortened: as §2
Streptococcus [35] = assay: In vitro antimicrobial activity against aerobic bacteria Streptococcus G Kruder; assay type: functional
Haemophilus influenzae [36] = assay: In vitro antimicrobial activity against aerobic bacteria Haemophilus influenzae 76; assay type: functional
Streptococcus pneumoniae [37] = assay: In vitro antimicrobial activity against Streptococcus pneumoniae; assay type: functional
Haemophilus influenzae [38] = assay: In vitro antimicrobial activity against Haemophilus influenzae.; assay type: functional
Streptococcus pyogenes [39] = assay: In vitro antimicrobial activity against Streptococcus pyogenes C203; assay type: functional
Enterococcus faecium = assay: In vitro antimicrobial activity against Streptococcus faecium X66; assay type: functional, streptococcus fae-cium
[40] = system: Staphylococcus epidermidis; assay: In vitro antimicrobial activity against aerobic bacteria Streptococcus epi 270; assay type: functional
Staphylococcus aureus [41] = assay: In vitro antimicrobial activity against aerobic bacteria Staphylococcus aureus X400; assay type: functional
Mus musculus [42] = assay: Peripheral plasma levels in mice after oral administration of 50 mg/kg dose for 1 hr; assay type: functional, organism-based; design: dose 50 mg/kg; procedure, shortened: as §2
Streptococcus pyogenes [43] = assay: In vivo effective dose against experimental infections in rodent caused by Streptococcus pyogenes C203 when administered orally; assay type: functional; details: po
Streptococcus pyogenes [44] = assay: In vivo effective dose against experimental infections in rodent caused by Streptococcus pyogenes C203 when administered sc; assay type: functional
Staphylococcus aureus [45] = assay: In vitro antimicrobial activity against aerobic bacteria Staphylococcus aureus V41; assay type: functional
Staphylococcus aureus [46] = assay: In vitro antimicrobial activity against Staphylococcus aureus X1; assay type: functional
Mus musculus [47] = assay: Peripheral plasma levels in mice after oral administration of 100 mg/kg dose for 4 hr; assay type: functional, organism-based; design: dose 100 mg/kg; procedure, shortened: as §2
Streptococcus viridans = assay: In vitro antimicrobial activity against aerobic bacteria Streptococcus viridans 9943; assay type: functional
[48] = system: Staphylococcus epidermidis; assay: In vitro antimicrobial activity against Staphylococcus epidermidis EPI1; assay type: functional

## CC[C@H]1OC(=O)[C@H](C)[C@@H](O[C@H]2C[C@@](C)(OC)[C@@H](O)[C@H](C)O2)[C@H](C)[C@@H](O[C@@H]2O[C@H](C)C[C@H](N(C)C)[C@H]2O)[C@](C)(O)C[C@@H](C)C(=O)[C@H](C)[C@@H](O)[C@]1(C)O [ERYTHROMYCIN]
Haemophilus influenzae [1]
  MIC: 4 µg/mL (≈ 5.45 µM)
Staphylococcus aureus [2]
  MIC: 0.25 µg/mL (≈ 0.341 µM)
Collinsella aerofaciens
  MIC: < 0.5 µg/mL
Bacteroides fragilis [3]
  MIC: 2 µg/mL (≈ 2.73 µM)
[4]
  MIC: 1 µg/mL (≈ 1.36 µM)
Streptococcus [5]
  MIC: 0.06 µg/mL (≈ 0.0818 µM)
Eikenella corrodens
  MIC: 1 µg/mL (≈ 1.36 µM)
[6]
  MIC: 4 µg/mL (≈ 5.45 µM)
Phocaeicola vulgatus
  MIC: < 0.5 µg/mL
Haemophilus influenzae [7]
  MIC: 4 µg/mL (≈ 5.45 µM)
[8]
  MIC: 0.06 µg/mL (≈ 0.0818 µM)
[9]
  MIC: 1 µg/mL (≈ 1.36 µM)
Streptococcus sanguinis
  MIC: 0.03 µg/mL (≈ 0.0409 µM)
[10]
  MIC: 8 µg/mL (≈ 10.9 µM)
[11]
  MIC: 1 µg/mL (≈ 1.36 µM)
Fusobacterium
  MIC: 2 µg/mL (≈ 2.73 µM)
Streptococcus [12]
  MIC: 2 µg/mL (≈ 2.73 µM)
[13]
  MIC: 2 µg/mL (≈ 2.73 µM)
Bacteroides fragilis [14]
  MIC: 4 µg/mL (≈ 5.45 µM)
Rattus norvegicus [15]
  Concentration: 0.1 µg ml-1 ml-1
[16]
  MIC: < 0.5 µg/mL
Streptococcus [17]
  MIC: 0.12 µg/mL (≈ 0.164 µM)
Staphylococcus aureus [18]
  MIC: 0.25 µg/mL (≈ 0.341 µM)
Rattus norvegicus [19]
  Concentration: 0.1 µg ml-1 ml-1
Mus musculus [20]
  Concentration: 2.7 µg ml-1 ml-1
Bacteroides fragilis [21]
  MIC: 1 µg/mL (≈ 1.36 µM)
Clostridioides difficile
  MIC: < 0.5 µg/mL
Staphylococcus aureus [22]
  MIC: 0.25 µg/mL (≈ 0.341 µM)
Cutibacterium acnes
  MIC: < 0.5 µg/mL
Streptococcus [23]
  MIC: 0.06 µg/mL (≈ 0.0818 µM)
Clostridium septicum
  MIC: < 0.5 µg/mL
Clostridium perfringens
  MIC: < 0.5 µg/mL
Rattus norvegicus [24]
  Concentration: 0.1 µg ml-1 ml-1
Streptococcus [25]
  MIC: 0.12 µg/mL (≈ 0.164 µM)
Rattus norvegicus [26]
  Concentration: 0.4 µg ml-1 ml-1
Streptococcus [27]
  MIC: 0.06 µg/mL (≈ 0.0818 µM)
Streptococcus pneumoniae [28]
  MIC: 6 µg/mL (≈ 8.18 µM)
Mus musculus [29]
  Concentration: 0.7 µg ml-1 ml-1
Rattus norvegicus [30]
  Concentration: 0.2 µg ml-1 ml-1
Streptococcus [31]
  MIC: 1 µg/mL (≈ 1.36 µM)
[32]
  MIC: 2 µg/mL (≈ 2.73 µM)
Mus musculus [33]
  Concentration: 2.5 µg ml-1 ml-1
Mus musculus [34]
  Concentration: 5.6 µg ml-1 ml-1
Streptococcus [35]
  MIC: 0.1 µg/mL (≈ 0.136 µM)
Haemophilus influenzae [36]
  MIC: 2 µg/mL (≈ 2.73 µM)

## CC[C@H]1OC(=O)C[C@@H](O)[C@H](C)[C@@H](O[C@@H]2O[C@H](C)[C@@H](O)[C@H](N(C)C)[C@H]2O)[C@@H](CCN2C(=O)c3ccccc3C2=O)C[C@@H](C)C(=O)/C=C/C(C)=C/[C@@H]1CO[C@@H]1O[C@H](C)[C@@H](O)[C@@H](OC)[C@H]1OC
Haemophilus influenzae [1]
  MIC: 32 µg/mL (≈ 35.4 µM)
Streptococcus pneumoniae [37]
  MIC: 2 µg/mL (≈ 2.21 µM)
Staphylococcus aureus [2]
  MIC: 0.25 µg/mL (≈ 0.277 µM)
Streptococcus [5]
  MIC: 8 µg/mL (≈ 8.86 µM)
Haemophilus influenzae [38]
  MIC: 32 µg/mL (≈ 35.4 µM)
[8]
  MIC: 0.1 µg/mL (≈ 0.111 µM)
Streptococcus pyogenes [39]
  MIC: 0.25 µg/mL (≈ 0.277 µM)
Streptococcus sanguinis
  MIC: 2 µg/mL (≈ 2.21 µM)
Enterococcus faecium
  MIC: 8 µg/mL (≈ 8.86 µM)
Streptococcus [12]
  MIC: 4 µg/mL (≈ 4.43 µM)
[40]
  MIC: > 128 µg/mL
Streptococcus [17]
  MIC: 8 µg/mL (≈ 8.86 µM)
Staphylococcus aureus [18]
  MIC: 0.5 µg/mL (≈ 0.554 µM)
Mus musculus [20]
  Concentration: 2.1 µg/mL
Staphylococcus aureus [41]
  MIC: 0.5 µg/mL (≈ 0.554 µM)
Mus musculus [42]
  Concentration: 0.8 µg/mL
Staphylococcus aureus [22]
  MIC: 0.5 µg/mL (≈ 0.554 µM)
Streptococcus pyogenes [43]
  ED50: 15 mg/kg
Streptococcus [23]
  MIC: 4 µg/mL (≈ 4.43 µM)
Streptococcus [25]
  MIC: 0.5 µg/mL (≈ 0.554 µM)
Streptococcus [27]
  MIC: 8 µg/mL (≈ 8.86 µM)
Streptococcus pneumoniae [28]
  MIC: > 128 µg/mL
Mus musculus [29]
  Concentration: 0.9 µg/mL
Streptococcus pyogenes [44]
  ED50: 2.7 mg/kg
Streptococcus [31]
  MIC: 8 µg/mL (≈ 8.86 µM)
Staphylococcus aureus [45]
  MIC: 0.25 µg/mL (≈ 0.277 µM)
Staphylococcus aureus [46]
  MIC: 0.12 µg/mL (≈ 0.133 µM)
Mus musculus [47]
  Concentration: 0.3 µg/mL
Streptococcus viridans
  MIC: > 128 µg/mL
[48]
  MIC: 0.12 µg/mL (≈ 0.133 µM)
Mus musculus [33]
  Concentration: < 0.1 µg/mL
Mus musculus [34]
  Concentration: < 0.1 µg/mL
Streptococcus [35]; Streptococcus, read-out: MIC
  MIC: 32 µg/mL (≈ 35.4 µM)
Haemophilus influenzae [36]
  MIC: 32 µg/mL (≈ 35.4 µM)

— ChEMBL document CHEMBL1124186, “Synthesis and evaluation of tylosin-related macrolides modified at the aldehyde function: a new series of orally effective antibiotics” (1988)
